Laboratory results published in ChEMBL document CHEMBL1926550, “Synthesis and antibacterial activity of naphthyridone derivatives containing mono/difluoro-methyloxime pyrrolidine scaffolds” (2012).
Converted amounts (≈) assume the structure as drawn.

Columns and labels:
Type in all cases: functional
[1] = test system: Klebsiella pneumoniae; assay: Antibacterial activity against Klebsiella pneumoniae 09-2 after 18 hrs by two fold serial dilution method; details: 09-2, 18 h
Outline: (§1)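 Agar two-fold serial dilution in melted Mueller-Hinton agar, final concentrations 128 down to 0.008 μg/mL. Plates inoculated with 10⁴ cfu and incubated at 35 °C for 18 h. MIC taken as the lowest concentration giving no visible growth on the plate.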

[2] = test system: Klebsiella pneumoniae; assay: Antibacterial activity against Klebsiella pneumoniae 10-1 after 18 hrs by two fold serial dilution method; details: 10-1, 18 h; outline: as §1
[3] = test system: Klebsiella pneumoniae; assay: Antibacterial activity against Klebsiella pneumoniae 10-3 after 18 hrs by two fold serial dilution method; details: 10-3, 18 h; outline: as §1
[4] = test system: Pseudomonas aeruginosa; assay: Antibacterial activity against Pseudomonas aeruginosa 10-1 after 18 hrs by two fold serial dilution method; details: 10-1, 18 h; outline: as §1
[5] = test system: Pseudomonas aeruginosa; assay: Antibacterial activity against Pseudomonas aeruginosa 10-2 after 18 hrs by two fold serial dilution method; details: 10-2, 18 h; outline: as §1
[6] = test system: Staphylococcus epidermidis; assay: Antibacterial activity against methicillin-resistant Staphylococcus epidermidis 10-4 after 18 hrs by two fold serial dilution method; details: 10-4, 18 h
Outline: (§2)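 Agar two-fold serial dilution in melted Mueller-Hinton agar, 128 to 0.008 μg/mL. Plates inoculated with 10⁴ cfu, incubated 35 °C for 18 h. MIC taken as lowest concentration giving no visible growth on the plate.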

[7] = test system: Staphylococcus aureus; assay: Antibacterial activity against methicillin-resistant Staphylococcus aureus 10-2 infected KM mouse systemic infection model assessed as decrease in mouse mortality administered orally twice after 1 and 4 hrs post infection measured up to 7 days; details: 10-2, po
Outline: (§3)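 Strains grown on MH agar at 35 °C for 18 h, suspended in gastric mucin. Male KM mice (19–21 g), groups of 10, infected intraperitoneally with 0.5 mL at 5–10× MLD. Four oral dose levels per drug at 1 and 4 h post infection. Mortality followed 7 days; ED50 with 95% confidence limits by Bliss method.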

[8] = test system: Staphylococcus epidermidis; assay: Antibacterial activity against methicillin-resistant Staphylococcus epidermidis 10-4 infected KM mouse systemic infection model assessed as decrease in mouse mortality administered orally twice after 1 and 4 hrs post infection measured up to 7 days; details: 10-4, po; outline: as §3
[9] = test system: Escherichia coli; assay: Antibacterial activity against Escherichia coli 10-2 infected KM mouse systemic infection model assessed as decrease in mouse mortality administered orally twice after 1 and 4 hrs post infection measured up to 7 days; details: 10-2, po; outline: as §3
[10] = test system: Klebsiella pneumoniae; assay: Antibacterial activity against Klebsiella pneumoniae 10-3 infected KM mouse systemic infection model assessed as decrease in mouse mortality administered orally twice after 1 and 4 hrs post infection measured up to 7 days; details: 10-3, po; outline: as §3
[11] = test system: Pseudomonas aeruginosa; assay: Antibacterial activity against Pseudomonas aeruginosa 10-1 infected KM mouse systemic infection model assessed as decrease in mouse mortality administered orally twice after 1 and 4 hrs post infection measured up to 7 days; details: 10-1, po; outline: as §3
[12] = test system: Enterococcus faecium; assay: Antibacterial activity against Enterococcus faecium 09-1 after 18 hrs by two fold serial dilution method; details: 09-1, 18 h; outline: as §1
[13] = test system: Staphylococcus aureus; assay: Antibacterial activity against Staphylococcus aureus ATCC 25923 after 18 hrs by two fold serial dilution method; details: ATCC 25923, 18 h; outline: as §1
[14] = test system: Staphylococcus aureus; assay: Antibacterial activity against methicillin-resistant Staphylococcus aureus 10-1 after 18 hrs by two fold serial dilution method; details: 10-1, 18 h; outline: as §2
[15] = test system: Staphylococcus aureus; assay: Antibacterial activity against methicillin-resistant Staphylococcus aureus 10-3 after 18 hrs by two fold serial dilution method; details: 10-3, 18 h; outline: as §2
[16] = test system: Staphylococcus aureus; assay: Antibacterial activity against methicillin-resistant Staphylococcus aureus 10-4 after 18 hrs by two fold serial dilution method; details: 10-4, 18 h; outline: as §2
[17] = test system: Staphylococcus aureus; assay: Antibacterial activity against methicillin-sensitive Staphylococcus aureus 10-1 after 18 hrs by two fold serial dilution method; details: 10-1, 18 h; outline: as §1
[18] = test system: Staphylococcus aureus; assay: Antibacterial activity against methicillin-sensitive Staphylococcus aureus 10-2 after 18 hrs by two fold serial dilution method; details: 10-2, 18 h; outline: as §1
[19] = test system: Staphylococcus aureus; assay: Antibacterial activity against methicillin-sensitive Staphylococcus aureus 10-3 after 18 hrs by two fold serial dilution method; details: 10-3, 18 h; outline: as §1
[20] = test system: Staphylococcus aureus; assay: Antibacterial activity against methicillin-sensitive Staphylococcus aureus 10-4 after 18 hrs by two fold serial dilution method; details: 10-4, 18 h; outline: as §1
[21] = test system: Staphylococcus aureus; assay: Antibacterial activity against methicillin-sensitive Staphylococcus aureus 10-5 after 18 hrs by two fold serial dilution method; details: 10-5, 18 h; outline: as §1
[22] = test system: Staphylococcus epidermidis; assay: Antibacterial activity against methicillin-resistant Staphylococcus epidermidis 10-1 after 18 hrs by two fold serial dilution method; details: 10-1, 18 h; outline: as §2
[23] = test system: Staphylococcus epidermidis; assay: Antibacterial activity against methicillin-resistant Staphylococcus epidermidis 10-2 after 18 hrs by two fold serial dilution method; details: 10-2, 18 h; outline: as §2
[24] = test system: Staphylococcus epidermidis; assay: Antibacterial activity against methicillin-sensitive Staphylococcus epidermidis 10-1 after 18 hrs by two fold serial dilution method; details: 10-1, 18 h; outline: as §1
[25] = test system: Staphylococcus epidermidis; assay: Antibacterial activity against methicillin-sensitive Staphylococcus epidermidis 10-2 after 18 hrs by two fold serial dilution method; details: 10-2, 18 h; outline: as §1
[26] = test system: Streptococcus pneumoniae; assay: Antibacterial activity against Streptococcus pneumoniae 10-1 after 18 hrs by two fold serial dilution method; details: 10-1, 18 h; outline: as §1
[27] = test system: Enterococcus faecium; assay: Antibacterial activity against Enterococcus faecium 09-2 after 18 hrs by two fold serial dilution method; details: 09-2, 18 h; outline: as §1
[28] = test system: Enterococcus faecium; assay: Antibacterial activity against Enterococcus faecium 09-3 after 18 hrs by two fold serial dilution method; details: 09-3, 18 h; outline: as §1
[29] = test system: Enterococcus faecium; assay: Antibacterial activity against Enterococcus faecium 09-4 after 18 hrs by two fold serial dilution method; details: 09-4, 18 h; outline: as §1
[30] = test system: Enterococcus faecium; assay: Antibacterial activity against Enterococcus faecium 09-5 after 18 hrs by two fold serial dilution method; details: 09-5, 18 h; outline: as §1
[31] = test system: Enterococcus faecium; assay: Antibacterial activity against Enterococcus faecium 09-6 after 18 hrs by two fold serial dilution method; details: 09-6, 18 h; outline: as §1
[32] = test system: Enterococcus faecalis; assay: Antibacterial activity against Enterococcus faecalis 09-1 after 18 hrs by two fold serial dilution method; details: 09-1, 18 h; outline: as §1
[33] = test system: Enterococcus faecalis; assay: Antibacterial activity against Enterococcus faecalis 09-2 after 18 hrs by two fold serial dilution method; details: 09-2, 18 h; outline: as §1
[34] = test system: Escherichia coli; assay: Antibacterial activity against Escherichia coli 09-3 after 18 hrs by two fold serial dilution method; details: 09-3, 18 h; outline: as §1

`O=C(O)c1cn(C2CC2)c2cc(N3CCNCC3)c(F)cc2c1=O` [CIPROFLOXACIN] gave an MIC [1] of 32 µg/mL (≈ 96.6 µM), an MIC [2] of 0.06 µg/mL (≈ 0.181 µM) and an MIC [3] of 0.25 µg/mL (≈ 0.754 µM). The MIC [4] was 0.06 µg/mL (≈ 0.181 µM), the MIC [5] was greater than 128 µg/mL and the MIC [6] was 8 µg/mL (≈ 24.1 µM). It also gave an ED50 [7] of 15.9 mg/kg, an ED50 [8] of 24.5 mg/kg and an ED50 [9] of 4 mg/kg. The ED50 [10] was 87.5 mg/kg, the ED50 [11] was 111 mg/kg and the MIC [12] was greater than 128 µg/mL. It also gave an MIC [13] of 0.25 µg/mL (≈ 0.754 µM), an MIC [14] greater than 128 µg/mL and an MIC [15] greater than 128 µg/mL. For the same compound, the MIC [16] was greater than 128 µg/mL, the MIC [17] was 0.015 µg/mL (≈ 0.0453 µM) and the MIC [18] was 64 µg/mL (≈ 193 µM). It also gave an MIC [19] of 0.06 µg/mL (≈ 0.181 µM), an MIC [20] of 0.06 µg/mL (≈ 0.181 µM) and an MIC [21] of 0.03 µg/mL (≈ 0.0905 µM). It also gave an MIC [22] of 16 µg/mL (≈ 48.3 µM), an MIC [23] of 8 µg/mL (≈ 24.1 µM) and an MIC [24] of 8 µg/mL (≈ 24.1 µM). It also gave an MIC [25] of 64 µg/mL (≈ 193 µM), an MIC [26] of 0.03 µg/mL (≈ 0.0905 µM) and an MIC [27] greater than 128 µg/mL. For the same compound, the MIC [28] was 128 µg/mL (≈ 386 µM), the MIC [29] was 0.5 µg/mL (≈ 1.51 µM) and the MIC [30] was 64 µg/mL (≈ 193 µM). The MIC [31] was 0.5 µg/mL (≈ 1.51 µM), the MIC [32] was 64 µg/mL (≈ 193 µM) and the MIC [33] was 64 µg/mL (≈ 193 µM). For the same compound, the MIC [34] was 64 µg/mL (≈ 193 µM).
